From PubChem BioAssay
Most compounds without a hit are left out; they make up all but 2% or so of the library.
Myeloid diff 2: myeloid differentiation induction. 360,000 compounds, 1% hits. AID 624256. calls only at 10 µM. ER-HoxA9 myeloid progenitors, lysozyme-GFP differentiation, flow cytometry;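 active = normalized GFP-positive differentiation at or above the plate's own cutoff, the solvent-only control mean plus 3 SD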;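 note: cells exposed to compound for four days before flow analysis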
T cell modulator: T cell immune modulators affecting CD8 T cell-vesicle binding | 2C CD8+ T cell-vesicle binding, flow cytometry; hits give low values | response (vesicle binding), % at 7 µM | 330,000 compounds, 0.068% hits | AID 2052;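 active = response, share of CD8 T cells binding vesicles, and their 90th percentile fluorescence all below set limits, cut at about 80% in these data, passing the limit was not always enough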;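 note: values below 100% mean blocked vesicle binding to the CD8+ T cells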
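System: murine 2C transgenic CD8+ T lymphocytes; also added: QL9-loaded Drosophila micro-vesicles; times: binding 1.5 h at 37 °C; measured by: flow cytometry, PE anti-B7-1 (FL2) versus Alexa647 anti-CD8 (FL8), PFA-fixed; control set: Peptide-free naked vesicles (low) and QL9 vesicles with 0.7% DMSO vehicle (high)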
FXN GAA850 act: activators of GAA850 frataxin (FXN) promoter; HEK293 lucGAA850 FXN promoter luciferase reporter, 24 h; percent of 10 µM SAHA response; activation, % at 6 µM; 360,000 compounds, 0.56% hits; AID 540364;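 active = activation above the average of all compounds screened plus 3 SD, cutoff fixed separately per campaign, cut at about 7.5% in these data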;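 note: 0% = DMSO wells and 100% = 10 µM SAHA wells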
NR2E3 ag-1: human photoreceptor-specific nuclear receptor agonism; Q9Y5X4; CHO-S Gal4-NCOR/VP16-NR2E3 two-hybrid, luciferase; inhibition of corepressor binding, % at 3.98 µM; 360,000 compounds, 0.35% hits;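 active = inhibition above the mean of all tested compounds plus 3 SD, cut at about 70% in these data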;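 note: 0% = DMSO with NR2E3 transfected cells and 100% = cells lacking NR2E3 construct; higher means lower luciferase signal from less NR2E3 corepressor binding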
Target sequence (Q9Y5X4 whole entry, looked up, the tested form may be a part): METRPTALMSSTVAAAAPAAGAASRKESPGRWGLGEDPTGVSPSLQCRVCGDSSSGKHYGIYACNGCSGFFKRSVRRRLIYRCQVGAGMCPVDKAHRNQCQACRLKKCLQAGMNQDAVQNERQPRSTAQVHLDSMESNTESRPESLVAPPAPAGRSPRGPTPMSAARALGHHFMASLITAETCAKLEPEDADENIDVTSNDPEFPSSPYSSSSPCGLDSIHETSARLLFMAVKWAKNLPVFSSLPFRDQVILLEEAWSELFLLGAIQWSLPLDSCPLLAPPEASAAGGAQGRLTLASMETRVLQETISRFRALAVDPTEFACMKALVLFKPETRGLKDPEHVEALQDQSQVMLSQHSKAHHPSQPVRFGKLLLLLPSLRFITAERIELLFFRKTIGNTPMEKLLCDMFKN
NR2E3 ag-2: activates human photoreceptor nuclear receptor NR2E3; inhibition of corepressor binding, % at 4.78 µM; 320,000 compounds, 0.12% hits; GST-NR2E3/biotin-RetCOR TR-FRET, 1536-well; AID 2300;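 active = percent inhibition above the cutoff of mean plus 3 SD of all tested compounds, set per screening campaign, cut at about 20% in these data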;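 note: 0% = DMSO wells and 100% = biotin wells as full block of FRET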
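Test system – NR2E3–RetCOR corepressor complex · Quantity – NR2E3 fusion 1.35 nM · Buffer or medium – Tris pH 7.5 · Incubation – Compound–protein incubation for 5 h at 4 °C · Technique – TR-FRET, Eu(K)-anti-GST donor, streptavidin-D2 acceptor, ex 340, em 617/671 nm · Evaluation – percent inhibition of 671/617 nm emission ratio versus biotin and DMSO controls · Plate – 1536-well format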
Myeloid diff: promotes myeloid progenitor differentiation | shares compounds with Myeloid diff 2 | ER-HoxA9 myeloid progenitors, GFP/Mac1 double-positive flow | calls only | 2,300 compounds, 2% hits | AID 651706;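 active = share of green or green-and-red cells above 9 and 9% in run 1 or 4 and 3% in run 2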
GFP autofluor: compound fluorescence in myeloid differentiation counter-screen; shares compounds with Myeloid diff 2; ER-HoxA9 myeloid progenitors, no estrogen, GFP autofluorescence flow cytometry; vehicle wells 0%, positive control 100%; fluorescence response, % (concentration not given with the values); 2,300 compounds, 7.4% hits; AID 651707;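 active = over 5% cells positive for green fluorescent reporter, or over 2% positive for both it and APC stain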;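 note: range taken on the double positive population between DMSO and positive control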
Active calls of the source: *; i = inactive; ? = inconclusive; . = no result shown; + = active, no number.

SMILES	Myeloid diff 2	T cell modulator	FXN GAA850 act	NR2E3 ag-1	NR2E3 ag-2	Myeloid diff	GFP autofluor
Cc1[nH]c2ccccc2c1C(=O)/C=C\c1ccccc1Cl	+	332.5	3.6	-119.6	1.5	i	1.0
COC(=O)CN1C(=O)C2(OCCCO2)c2cc(Br)ccc21	i	503.3	-1.2	-5.8	0.2	i	0.6
O=C(NN=C(c1ccccc1)c1ccccn1)c1ccccc1	?	301.7	1.9	16.2	.	.	.
C[C@@H]1CN([C@H](C)CO)S(=O)(=O)c2ccc(Br)cc2O[C@H]1CN(C)C(=O)Nc1cccc(F)c1	i	.	-2.2	-22.4	.	i	0.0
Cc1ccccc1NC1=C/C(=N\S(=O)(=O)c2ccc(C(=O)O)cc2)c2ccccc2C1=O	i	93.4	0.2	24.7	19.5	.	.
COc1ccc(Cn2nnnc2C(c2cccnc2)N2CCN(c3ccc(O)cc3)CC2)cc1 (configuration not stated)	i	237.6	-0.9	-0.6	6.4	i	5.0
C[C@H](CO)N1C[C@H](C)[C@@H](CN(C)Cc2ccncc2)OCc2cnnn2CCCC1=O	i	.	-0.9	-4.5	.	.	.
Cc1ccccc1NC(=O)C1CCCN1S(=O)(=O)c1ccc2c(c1)n(C)c(=O)c(=O)n2C (configuration not stated)	i	915.9	-1.5	-14.4	2.7	.	.
COc1cc(Cl)ccc1OCc1cc(C(=O)NCC(C)c2ccccc2)no1 (configuration not stated)	i	804.5	2.9	-10.8	-0.4	.	.
CN(C)CCNC(=O)c1cccc(-c2cnc3c(NC=O)cc(-c4ccc(F)cc4)cn23)c1	i	.	0.0	6.2	.	.	.
N#C/C(=C\Nc1ccc2cn[nH]c2c1)c1nc(-c2ccccc2)cs1	i	.	4.6	-28.1	.	.	.
C[C@@H](c1ccccc1)N1C[C@@H](COCc2ccccc2)Oc2cc(N3CC[C@@H](N(C)C)C3)ccc2S1(=O)=O	i	.	.	-24.5	.	.	.
CCOC(=O)C1(C)CCN1C(=O)c1ccc(F)c(Cl)c1 (configuration not stated)	i	.	0.3	-10.3	.	.	.
O=C(C[n+]1cccc2ccccc21)c1ccc(Br)cc1	+	260.0	0.6	-53.5	2.0	i	1.2
CCOC(=O)[C@]12CCC=C1N(Cc1ccc(Cl)cc1Cl)C(=O)[C@H](CC(=O)N1CCOCC1)C2	i	.	.	-4.4	.	.	.
Cc1cc(S(=O)(=O)N2CCCCC2CCNC(=O)C(=O)NC2CC2)ccc1F (configuration not stated)	i	184.0	1.1	-42.6	0.5	.	.
Cc1c(C)n(-c2ccccc2)c2ncnc(NCCCN(C)C)c12	i	495.9	0.2	10.3	0.9	.	.
O=C(CSc1nnc(CNC(=O)c2ccco2)o1)Nc1ccccc1F	i	401.5	1.1	7.0	-1.5	.	.
CCN1C(=O)/C(=C/c2cn(C)nc2C)SC1=S	i	224.1	1.8	-3.8	0.9	.	.
COc1cc(/C=C2\SC(=S)N(NC(=O)c3ccc(O)c(OC)c3)C2=O)ccc1O	i	334.3	0.7	-15.6	-0.8	i	27.8*
CCOC(=O)c1[nH]c2ccccc2c1NC(=O)c1ccc(Br)o1	+	382.8	-4.4	-0.9	5.0	i	0.0
Cc1cc(/C=C2\SC(=S)NC2=O)c(C)[nH]1	i	180.9	2.8	-39.7	-4.7	i	7.3*
CN(C)c1ccc(/C=N/N=C2/NC(=O)/C(=C/c3ccc([N+](=O)[O-])cc3)S2)cc1	+	384.9	-10.0	19.8	2.0	i	95.1*
COc1cc(S(=O)(=O)n2ccc(C)n2)c(OC)cc1Cl	+	465.5	2.3	22.6	1.8	i	0.0
Cn1c(O)c(N=Nc2ccccc2[N+](=O)[O-])c2ccccc21	i	300.2	5.2	-109.7	-3.2	.	.
